Among the data in ChEMBL document CHEMBL1149862, “Guaiane sesquiterpene lactones and amino acid-sesquiterpene lactone conjugates from the aerial parts of Saussurea pulchella” (2008) are EC50 values, retold here.

pEC50: −log10 of the molar value.

Common to all, as to type: functional
What all share (conditions): read-out: ED50 (the source's name)

One test relates to HCT-15. As to the kind of experiment: Cytotoxicity against human HCT15 cells by SRB assay. The essentials: (§1)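 Sulforhodamine B (SRB) bioassay on cultured human cancer lines: A549 (non-small cell lung carcinoma), SK-OV-3 (ovary malignant ascites), SK-MEL-2 (skin melanoma) and HCT (colon adenocarcinoma). Cytotoxicity is reported as ED₅₀ in µM.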
The next test deals with SK-MEL-2. As to the kind of experiment: Cytotoxicity against human SK-MEL-2 cells by SRB assay. The essentials:
as §1
On the technique in general: In SRB staining, fixed cells bind dye roughly in proportion to their protein.

For another test, the system named is SK-OV-3. Put plainly: Cytotoxicity against human SKOV3 cells by SRB assay. Summed up: as §1
For the next test, the system named is A549. As to the kind of experiment: Cytotoxicity against human A549 cells by SRB assay. The essentials:
as §1

As to `C=C1C(=O)O[C@@H]2[C@H]3C(=C)[C@H](O)C[C@H]3C(=C)C[C@H](OC(=O)C(C)(O)CO)[C@@H]12` (stereo not given in full), the pEC50 in the test with HCT-15 is 4.54; in the test with SK-MEL-2, 4.98; with SK-OV-3, 4.74; with A549, less than 4.52.

On to `C=C1C(=O)O[C@@H]2[C@H]3C(=C)[C@@H](O)C[C@H]3C(=C)C[C@H](OC(=O)CC(C)(C)O)[C@@H]12`, for which the pEC50 in the test on HCT-15 is 4.85; in the test on SK-MEL-2, 5.17; in the test with SK-OV-3, 4.91; in the test with A549, less than 4.52.

Turning to `C=C1[C@@H]2[C@H]3OC(=O)[C@H](C)[C@@H]3[C@@H](O)CC(=C)[C@@H]2C[C@@H]1O`, the pEC50 in the test with HCT-15, in the test on SK-MEL-2, with SK-OV-3 and with A549 was less than 4.52 in each case.

Turning to `C=C1[C@@H]2[C@H]3OC(=O)[C@@H](CN4CCC[C@H]4C(=O)O)[C@@H]3[C@@H](OC(=O)C(C)(O)CO)CC(=C)[C@@H]2C[C@@H]1O` (stereo not given in full) [PULCHELLAMINE C], the pEC50 in the test with HCT-15 was 4.74; in the test on SK-MEL-2, 5.24; with SK-OV-3 it was 4.93; in the test on A549, 4.56.

Turning to `C=C1[C@@H]2[C@H]3OC(=O)[C@H](C)[C@@H]3[C@@H](OC(=O)C(C)(O)CO)CC(=C)[C@@H]2C[C@@H]1O` (stereo not given in full), the pEC50 in the test with HCT-15, in the test with SK-MEL-2, in the test with SK-OV-3 and in the test with A549 was less than 4.52 each time.

`C=C(CO)C(=O)O[C@H]1CC(=C)[C@@H]2C[C@H](O)C(=C)[C@@H]2[C@H]2OC(=O)C(=C)[C@@H]21` [CYNAROPICRIN]: the pEC50 in the test on HCT-15 is 4.92; in the test on SK-MEL-2, 5.39; in the test with SK-OV-3, 5.13; in the test on A549, 4.61.

In the case of `C=C1[C@@H]2[C@H]3OC(=O)[C@@H](CN[C@H](C(=O)O)[C@H](C)CC)[C@@H]3[C@@H](O)CC(=C)[C@@H]2C[C@@H]1O` [PULCHELLAMINE G], the pEC50 in the test on HCT-15, with SK-MEL-2, with SK-OV-3 and in the test on A549 was less than 4.52 in each case.

On to `C=C1[C@@H]2[C@H]3OC(=O)[C@@H](CN[C@@H](Cc4c[nH]c5ccccc45)C(=O)O)[C@@H]3[C@@H](O)CC(=C)[C@@H]2C[C@@H]1O` [PULCHELLAMINE F], for which the pEC50 in the test on HCT-15 is less than 4.52; with SK-MEL-2, 4.73; in the test with SK-OV-3, 4.62; in the test on A549, less than 4.52.

For `C=C1C(=O)O[C@@H]2[C@H]3C(=C)[C@@H](O)C[C@H]3C(=C)C[C@H](O)[C@@H]12` [DESACYLCYNAROPICRIN], the pEC50 was 4.95 in the test with HCT-15, 5.01 in the test on SK-MEL-2, 4.95 in the test on SK-OV-3 and 4.59 in the test with A549.

As to `C=C1[C@@H]2[C@H]3OC(=O)[C@@H](CNCCCC(=O)O)[C@@H]3[C@@H](O)CC(=C)[C@@H]2C[C@@H]1O` [PULCHELLAMINE B], the pEC50 in the test on HCT-15, with SK-MEL-2, with SK-OV-3 and in the test on A549 was less than 4.52 each time.

As for `C=C1[C@@H]2[C@H]3OC(=O)[C@@H](CN[C@@H](Cc4ccccc4)C(=O)O)[C@@H]3[C@@H](O)CC(=C)[C@@H]2C[C@@H]1O` [PULCHELLAMINES D], the pEC50 in the test with HCT-15, with SK-MEL-2, with SK-OV-3 and in the test with A549 was less than 4.52 in each case.

Consider `COc1cccc2c1C(=O)c1c(O)c3c(c(O)c1C2=O)C[C@@](O)(C(=O)CO)C[C@@H]3O[C@H]1C[C@H](N)[C@H](O)[C@H](C)O1` [DOXORUBICIN], for which the pEC50 in the test with HCT-15 is 6.79; with SK-MEL-2, 6.93; in the test on SK-OV-3, 7.25; with A549, 8.15.

Turning to `C=C1[C@@H]2[C@H]3OC(=O)[C@H](C)[C@@H]3[C@@H](O[C@@H]3O[C@H](CO)[C@@H](O)[C@H](O)[C@H]3O)CC(=C)[C@@H]2C[C@@H]1O`, the pEC50 in the test on HCT-15, with SK-MEL-2, in the test with SK-OV-3 and in the test with A549 was less than 4.52 throughout.

As for `C=C1[C@@H]2[C@H]3OC(=O)[C@@H](CN[C@H](C(=O)O)C(C)C)[C@@H]3[C@@H](O)CC(=C)[C@@H]2C[C@@H]1O` [PULCHELLAMINE E], the pEC50 in the test on HCT-15, in the test with SK-MEL-2, in the test on SK-OV-3 and with A549 was less than 4.52 in each case.

As for `C=C1[C@@H]2[C@H]3OC(=O)[C@@H](CN[C@@H](CC(N)=O)C(=O)O)[C@@H]3[C@@H](O)CC(=C)[C@@H]2C[C@@H]1O` [PULCHELLAMINE A], the pEC50 with HCT-15, in the test with SK-MEL-2, with SK-OV-3 and in the test with A549 was less than 4.52 throughout.
